Efflux pump mplx – blocks antifungal efflux pumps in multiplex yeast assay. inhibition, % at 10 µM. S. cerevisiae Candida pump triplex, Nile Red efflux. 330,000 tested, 0.44% active. AID 485275;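 active means plate passing quality check with inhibition over a set limit, or well fluorescence over plate mean plus 4 SD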;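 further: Nile Red retained in pooled yeast measured as flow cytometry median fluorescence; 0% = buffer negative control and 100% = Enniatin B positive control; higher means more Nile Red kept so more efflux inhibition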
ASAP1 inh – inhibitors of human ASAP1 ArfGAP activity; Q9ULH1; ASAP1-stimulated ARF1 GTP hydrolysis, GDP FP detection; inhibition, % at 16.5 µM; 360,000 tested, 0.19% active; AID 624377; in the data active means inhibition above about 25%;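 further: 0% = vehicle with enzyme and substrate and 100% = no enzyme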
ARFGAP1 inhibitor – inhibits rat ARF GTPase activating protein 1; Arfgap1-stimulated ARF1 GTP hydrolysis, GDP FP detection; inhibition, % at 16.5 µM; AID 651572; Q62848; 360,000 tested, 0.26% active;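 active means inhibition above a per-plate limit, mean inhibition of low control wells plus 3 SD, cut at about 25% in these data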;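 further: 0% = DMSO wells with enzyme and 100% = wells lacking Arfgap1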
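System: truncated rat Arfgap1 GAP domain / Benchmarks: high control wells lacking Arfgap1, low control full reaction with DMSO / Times: compound-enzyme preincubation 20 min, reaction 120 min, detection 60 min, 25 °C / Repeats: one replicate per compound / Also added: human ARF1(Δ1-17)-GTP substrate / Measured by: Tracer-displacement fluorescence polarization with EDTA stop, 620/688 nm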
Rtt109 Vps75 – C. albicans Rtt109 histone acetyltransferase inhibition; 330,000 tested, 0.16% active; inhibition, % at 34.9 µM; purified Rtt109/Vps75, ThioGlo CoA-SH fluorescence, 4 h; AID 540336; Q5AAJ8;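 active means inhibition of at least 50% in every replicate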
Target sequence (Q5AAJ8 whole entry, looked up): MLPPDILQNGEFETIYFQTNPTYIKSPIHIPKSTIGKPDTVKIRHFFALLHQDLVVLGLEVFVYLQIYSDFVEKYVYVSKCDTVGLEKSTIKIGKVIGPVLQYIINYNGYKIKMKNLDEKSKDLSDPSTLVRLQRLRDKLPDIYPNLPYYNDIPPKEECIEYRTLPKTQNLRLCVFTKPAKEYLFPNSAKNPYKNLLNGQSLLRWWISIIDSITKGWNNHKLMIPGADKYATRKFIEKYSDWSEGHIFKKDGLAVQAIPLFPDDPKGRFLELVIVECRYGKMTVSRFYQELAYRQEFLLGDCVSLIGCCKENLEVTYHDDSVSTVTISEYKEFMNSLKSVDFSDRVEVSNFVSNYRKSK
FGF22 binding – shifts melting point of recombinant human FGF22; Q9HCT0; recombinant FGF22 thermal shift, SYPRO orange fluorescence; percent of sucrose octasulfate shift, DMSO zero; activity (Tm shift, normalised), % at 9.99 µM; 340,000 tested, 1.5% active;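 active means mean Tm shift, scaled 0 neutral to 100 positive control, at about 1.3% or above, every replicate too, limit read from the data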
Target sequence (Q9HCT0 whole entry, looked up): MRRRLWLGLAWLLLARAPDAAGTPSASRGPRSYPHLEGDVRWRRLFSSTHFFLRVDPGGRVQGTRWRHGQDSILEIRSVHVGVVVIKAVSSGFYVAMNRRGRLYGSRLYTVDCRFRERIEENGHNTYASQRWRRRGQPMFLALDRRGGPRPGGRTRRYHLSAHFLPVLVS
The depositor's hits bear a star; / = no result given. A selection: hits, their analogues and other compounds. The true share with any hit is near 1.9%.

SMILES	Efflux pump mplx	ASAP1 inh	ARFGAP1 inhibitor	Rtt109 Vps75	FGF22 binding
COc1ccc(-c2ccc(C#N)c(SCC(=O)NCc3ccco3)n2)cc1OC	0	-7	-6	-2	0
COc1cccc(C2=NN(C(=O)c3ccc(C)o3)C(O)(C(F)(F)F)C2)c1 (configuration not stated)	0	-1	-6	10	43*
C[C@@H]1CN([C@@H](C)CO)C(=O)c2cc(NS(=O)(=O)c3ccc(Cl)cc3)ccc2O[C@@H](C)CCCCO[C@H]1CN(C)C(=O)CCCN(C)C	/	/	/	/	0
Cn1c2ccccc2c2cc(/C=N/NC(=O)c3ccc(N)cc3)ccc21	0	-6	-12	-14	0
O=C(Nc1cc(F)ccc1F)N[C@H]1CC[C@H](CCn2cc(C3CCCCC3)nn2)O[C@@H]1CO	/	/	/	/	0
Fc1ccc(NC(=S)Nc2ccc(F)c(Cl)c2)cc1Cl	0	/	/	-5	/
CC1=CC(C)C2(CO)COC(c3cccnc3)C1C2C (configuration not stated)	0	-10	-9	/	43*
CCOc1[nH]n(-c2ccccc2)c(=O)c1C=NCC(=O)OC	0	14	-9	0	43*
NNC(=O)c1sc(-c2ccc(Cl)cc2)cc1N	0	8	11	-3	44*
CC1=CC(C)(C)n2c(O)c(N=NC(N)=S)c3cccc1c32	0	-3	6	-5	/
Cc1nnc(NC(=O)c2cc3n(n2)C(C(F)(F)F)CC(C2CC2)N3)s1 (configuration not stated)	0	6	-11	-2	/
C[C@H]1CCC[C@]2(O[C@@H](CCO)C[C@@H](O)[C@@H]2O)O1	0	5	-1	-11	0
CCCCN1C(=O)CC(SC2CC(=O)N(CCCC)C2=O)C1=O (configuration not stated)	/	1	4	1	43*
COc1cccc(NC(=O)Cc2c(O)c3ccccc3[nH]c2=O)c1	0	-6	2	-7	/
Cc1ccc(S(=O)(=O)NC(Cc2ccccc2)C(=O)O)cc1 (configuration not stated)	0	-4	4	-3	0
CCCCn1c(=O)cc(N2CCOCC2)[nH]c1=O	0	9	-17	7	0
CCOc1ccc(S(=O)(=O)Nc2ccc(C(=O)NNC(=O)c3ccncc3)cc2)cc1	0	-6	6	-2	0
COc1cc(C(=S)N2CCOCC2)ccc1OC(=O)/C=C/c1ccco1	0	0	1	-3	43*
O=C(c1ccco1)N1CCN(C(=O)c2ccccc2OC(=O)C23CC4CC(CC(C4)C2)C3)CC1	/	-3	13	-12	/
CC(NC(=O)COc1ccc(N(C)S(=O)(=O)c2ccccc2)cc1)c1ccccc1 (configuration not stated)	0	22	0	0	43*
Cc1csc(Nc2ccccc2)[n+]1-c1ccccc1	0	13	2	9	43*
CCOC(=O)C1=C(C)NC(=S)N(C(C)=O)C1c1ccc(OC)c(OC)c1 (configuration not stated)	0	-4	-3	-8	0
Cc1ccc(S(=O)(=O)N(C)C[C@@H]2Oc3c(NS(=O)(=O)c4cccs4)cccc3C(=O)N([C@@H](C)CO)C[C@H]2C)cc1	/	/	/	/	0
COc1ccc2c(c1)[N+](C)(C)C(C)(C)C=C2C	0	5	-4	-2	43*
Cc1ccc(NC(=O)c2n[nH]c(=O)c3ccccc23)cc1S(=O)(=O)N1CCOCC1	0	-3	-5	-8	43*
SMILES	Efflux pump mplx	ASAP1 inh	ARFGAP1 inhibitor	Rtt109 Vps75	FGF22 binding
O=C(O)C1Nc2c(Cl)cc(Cl)cc2C2C=CCC12 (configuration not stated)	0	/	/	-3	/
O=C(COC(=O)CCC(=O)c1ccc(Cl)cc1)NCc1ccc(F)cc1	0	-16	-24	-1	43*
CC(=O)C1CCC2C3CC(O)C4=CC(=O)CCC4(C)C3C(=O)CC12C (configuration not stated)	/	3	-15	-11	1
CCOC(=O)c1ccc(NC(=S)NCCc2ccccc2F)cc1	0	14	-5	7	44*
CCN1C(=O)C(CC(=O)Nc2ccc(F)cc2)N(CCc2ccc(OC)cc2)C1=S (configuration not stated)	0	-1	-6	7	44*
N=c1n(CCN2CCCCC2)c2ccccc2n1CC(O)c1ccc(Cl)c(Cl)c1 (configuration not stated)	0	6	0	58*	/
O=C(C[C@H]1CC[C@@H](NS(=O)(=O)c2ccc(F)cc2)[C@H](CO)O1)N1CCc2ccccc2C1	/	/	/	/	1
CC1(C2CC2)NC(=O)NC1=O (configuration not stated)	0	1	-7	-3	/
CC(OC(=O)c1cc(=O)c2ccccc2o1)C(=O)Nc1ccc(N(C)C)cc1 (configuration not stated)	0	-9	10	15	0
CC(C)(c1ccccc1)c1ccc(OCC2CO2)cc1 (configuration not stated)	0	-5	1	-23	0
COc1cc(/C=C2/C(=N)N3C(=NC2=O)SN=C3S(=O)(=O)C(C)C)ccc1OC(=O)c1ccco1	0	1	-3	5	1.4*
O=C(C[C@H]1C(=O)N(CCc2ccccc2)C[C@@H]1Cc1ccccc1)Nc1ccc(Br)cc1	/	4	3	/	0
CCC(=O)N1CCc2cc(Br)cc(S(=O)(=O)N(C)c3ccc(OC)cc3OC)c21	0	5	9	-9	43*
Cc1ccc(C(=O)OCC(=O)c2ccc(CC(=O)N3CCOCC3)s2)c(C)c1	/	1	2	-3	0
CCCCCCCCNC(=O)c1cccnc1SCC(=O)Nc1ccccc1OC	0	-3	4	-11	39*
CCOP(=O)(OCC)c1nc(-c2ccc(Cl)cc2)oc1NCc1ccccc1	0	-8	6	2	43*
Cc1cc(C(=O)CN2C(=O)NC3(CCC(C)CC3)C2=O)c(C)n1C (configuration not stated)	0	6	9	-5	43*
CC(=O)Oc1cc2c(cc1Cl)C1(CC(c3ccccc3Cl)O2)CC(C)(C)NC(=S)N1 (configuration not stated)	114*	-7	-3	19	/
OCC1(CCc2ccccc2)CCN(Cc2ccccc2Cl)CC1	0	8	8	-2	0
CCOC(=O)[C@@H]1[C@H]2COc3ccccc3[C@H]2N2C(=O)N(c3ccc(C)cc3)C(=O)[C@]12C	0	-6	6	22	0
COc1ccccc1S(=O)(=O)N[C@@H]1CC[C@@H](CC(=O)N2CCCCC2)O[C@H]1CO	/	/	/	/	0
Cc1ccc(SC[C@H](C)CN2CC[C@H](C)CCC2=O)cc1	0	-2	7	2	0
CC1Oc2ccccc2N(CC(=O)Nc2ccc3c(c2)OCO3)C1=O (configuration not stated)	0	11	1	-11	/
COc1cc(/C=C2/SC(=S)N(Cc3ccccc3)C2=O)cc(Cl)c1O	1	-3	5	-3	0
COC(=O)c1ccc(N=Cc2c(C(F)(F)F)[nH][nH]c2=O)cc1	0	-7	-6	18	43*
